ChEMBL document CHEMBL1817584, “Synthesis of novel fluconazoliums and their evaluation for antibacterial and antifungal activities” (2011)
≈ marks a conversion by molar mass, not a printed value.

How the values were obtained:
Bacillus subtilis = experiment: Antibacterial activity against Bacillus subtilis ATCC 21216 after 24 hrs by twofold serial dilution method; assay type: functional; settings: ATCC 21216, 24 h
How it was run: (§1)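 Each bacterial suspension was adjusted with sterile saline to 1 × 10⁵ CFU. Compounds were first dissolved in DMSO as stock solutions, then diluted in Mueller–Hinton broth in twofold steps (8, 4, 2, 1, 0.5, 0.25). Dilutions were inoculated and incubated at 37 °C for 24 h, and MIC was read. DMSO plus inoculum without drug served as a solvent control.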

Pseudomonas aeruginosa = experiment: Antibacterial activity against Pseudomonas aeruginosa ATCC 27853 after 24 hrs by twofold serial dilution method; assay type: functional; settings: ATCC 27853, 24 h; how it was run: as §1
Aspergillus fumigatus [1] = experiment: Antifungal activity against Aspergillus fumigatus ATCC 96918 after 24 hrs by twofold serial dilution method; assay type: functional; settings: ATCC 96918, 24 h
How it was run: (§2)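 A fungal spore suspension was made in sterile distilled water from a 1-day-old culture grown on Sabouraud agar, then tested against serial dilutions of compounds (DMSO stocks) to determine MIC.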

Staphylococcus aureus [2] = experiment: Antibacterial activity against Staphylococcus aureus ATCC 6538 after 24 hrs by twofold serial dilution method; assay type: functional; settings: ATCC 6538, 24 h; how it was run: as §1
Escherichia coli [3] = experiment: Antibacterial activity against Escherichia coli ATCC 8099 after 24 hrs by twofold serial dilution method; assay type: functional; settings: ATCC 8099, 24 h; how it was run: as §1
Candida albicans = experiment: Antifungal activity against Candida albicans ATCC 76615 after 24 hrs by twofold serial dilution method; assay type: functional; settings: ATCC 76615, 24 h; how it was run: as §2
Staphylococcus aureus [4] = experiment: Antibacterial activity against methicillin-resistant Staphylococcus aureus N315 after 24 hrs by twofold serial dilution method; assay type: functional; settings: N315, 24 h
How it was run: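 Compounds were dissolved in DMSO as stock, then diluted twofold in Mueller–Hinton broth. Chloromycin and norfloxacin were run as reference drugs. The inoculum was adjusted in sterile saline to 1 × 10⁵ CFU, and a DMSO-plus-inoculum well served as solvent control. Plates were incubated at 37 °C for 24 h and read as MIC.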

Bacillus [5] = experiment: Antibacterial activity against Bacillus proteus ATCC 13315 after 24 hrs by twofold serial dilution method; assay type: functional; settings: ATCC 13315, 24 h; how it was run: as §1
Aspergillus fumigatus [6] = experiment: Ratio of Fluconazole MIC to compound MIC for Aspergillus fumigatus ATCC 96918
Bacillus [7] = experiment: Ratio of Chloromycin MIC to compound MIC for Bacillus proteus ATCC 13315; assay type: functional
Escherichia coli [8] = experiment: Ratio of Chloromycin MIC to compound MIC for Escherichia coli ATCC 8099; assay type: functional

Row | SMILES | MIC (Bacillus subtilis) | MIC (Pseudomonas aeruginosa) | MIC (Aspergillus fumigatus [1]) | MIC (Staphylococcus aureus [2]) | MIC (Escherichia coli [3]) | MIC (Candida albicans) | MIC (Staphylococcus aureus [4]) | MIC (Bacillus [5]) | Ratio (Aspergillus fumigatus [6]) | Ratio (Bacillus [7]) | Ratio (Escherichia coli [8])
1 | CCCCCCCCCCCC[n+]1cnn(CC(O)(Cn2c[n+](CCCCCCCCCCCC)cn2)c2ccc(F)cc2F)c1.[Br-].[Br-] | > 256 µg/mL | 8 µg/mL | > 256 µg/mL | 2 µg/mL | 2 µg/mL | 2 µg/mL | 32 µg/mL | 8 µg/mL | – | – | –
2 | O=C1c2cccc3c(Br)ccc(c23)C(=O)N1CCCBr | > 256 µg/mL | > 256 µg/mL | 128 µg/mL (≈ 322 µM) | 128 µg/mL (≈ 322 µM) | 256 µg/mL (≈ 645 µM) | > 256 µg/mL | > 256 µg/mL | > 256 µg/mL | – | – | –
3 | BrCCOc1ccc2ccccc2c1 | > 256 µg/mL | > 256 µg/mL | > 256 µg/mL | 256 µg/mL (≈ 1020 µM) | 256 µg/mL (≈ 1020 µM) | > 256 µg/mL | > 256 µg/mL | > 256 µg/mL | – | – | –
4 | OC(Cn1c[n+](Cc2ccc(F)cc2F)cn1)(Cn1c[n+](Cc2ccc(F)cc2F)cn1)c1ccc(F)cc1F.[Br-].[Br-] | 256 µg/mL | > 256 µg/mL | > 256 µg/mL | 64 µg/mL | 64 µg/mL | 128 µg/mL | 256 µg/mL | 128 µg/mL | – | – | –
5 | OC(Cn1c[n+](Cc2ccc(Cl)cc2Cl)cn1)(Cn1c[n+](Cc2ccc(Cl)cc2Cl)cn1)c1ccc(F)cc1F.[I-].[I-] | 64 µg/mL | 32 µg/mL | 32 µg/mL | 16 µg/mL | 4 µg/mL | 64 µg/mL | 64 µg/mL | 4 µg/mL | – | – | –
6 | O=C1c2cccc3c(Br)ccc(c23)C(=O)N1CCCCCCn1cncn1 | > 256 µg/mL | > 256 µg/mL | > 256 µg/mL | > 256 µg/mL | > 256 µg/mL | > 256 µg/mL | > 256 µg/mL | > 256 µg/mL | – | – | –
7 | OC(Cn1c[n+](Cc2ccc(Cl)c(Cl)c2)cn1)(Cn1c[n+](Cc2ccc(Cl)c(Cl)c2)cn1)c1ccc(F)cc1F.[Cl-].[Cl-] | 32 µg/mL | 16 µg/mL | 128 µg/mL | 8 µg/mL | 32 µg/mL | 4 µg/mL | 64 µg/mL | 8 µg/mL | – | – | –
8 | CCCCCCCCCCCCCCCC[n+]1cnn(CC(O)(Cn2c[n+](CCCCCCCCCCCCCCCC)cn2)c2ccc(F)cc2F)c1.[Br-].[Br-] | 128 µg/mL | 128 µg/mL | > 256 µg/mL | 8 µg/mL | 8 µg/mL | 4 µg/mL | 128 µg/mL | 256 µg/mL | – | – | –
9 | O=C1c2cccc3c(Br)ccc(c23)C(=O)N1CCC[n+]1cnn(CC(O)(Cn2c[n+](CCCN3C(=O)c4cccc5c(Br)ccc(c45)C3=O)cn2)c2ccc(F)cc2F)c1.[Br-].[Br-] | 64 µg/mL | 16 µg/mL | 16 µg/mL | 8 µg/mL | 8 µg/mL | 8 µg/mL | 4 µg/mL | 32 µg/mL | 8 | – | –
10 | OC(Cn1c[n+](Cc2ccccc2Cl)cn1)(Cn1c[n+](Cc2ccccc2Cl)cn1)c1ccc(F)cc1F.[Cl-].[Cl-] | 256 µg/mL | > 256 µg/mL | 32 µg/mL | 32 µg/mL | 128 µg/mL | 128 µg/mL | 256 µg/mL | 8 µg/mL | – | – | –
11 | OC(Cn1c[n+](Cc2ccc(Cl)cc2)cn1)(Cn1c[n+](Cc2ccc(Cl)cc2)cn1)c1ccc(F)cc1F.[Cl-].[Cl-] | 256 µg/mL | 16 µg/mL | 64 µg/mL | 64 µg/mL | 256 µg/mL | 256 µg/mL | > 256 µg/mL | 256 µg/mL | – | – | –
12 | OC(Cn1c[n+](Cc2cccc(Cl)c2)cn1)(Cn1c[n+](Cc2cccc(Cl)c2)cn1)c1ccc(F)cc1F.[Cl-].[Cl-] | 64 µg/mL | 64 µg/mL | 256 µg/mL | 4 µg/mL | 32 µg/mL | 4 µg/mL | 32 µg/mL | 128 µg/mL | – | – | –
13 | CCn1cc(C(=O)O)c(=O)c2cc(F)c(N3CCNCC3)cc21 [NORFLOXACIN] | 1 µg/mL (≈ 3.13 µM) | 2 µg/mL (≈ 6.26 µM) | – | 8 µg/mL (≈ 25.1 µM) | 0.5 µg/mL (≈ 1.57 µM) | – | 1 µg/mL (≈ 3.13 µM) | 1 µg/mL (≈ 3.13 µM) | – | – | –
14 | CCCCCCCC[n+]1cnn(Cc2ccc(F)cc2F)c1.[Br-] | 64 µg/mL | 16 µg/mL | 32 µg/mL | 8 µg/mL | 16 µg/mL | 32 µg/mL | 16 µg/mL | 8 µg/mL | – | – | –
15 | O=C1c2cccc3c(Br)ccc(c23)C(=O)N1CCCCCCn1c[n+](Cc2ccc(F)cc2F)cn1.[Br-] | 128 µg/mL | 8 µg/mL | 64 µg/mL | 16 µg/mL | 32 µg/mL | 64 µg/mL | 64 µg/mL | 16 µg/mL | – | – | –
16 | OC(Cn1c[n+](Cc2ccc(Cl)cc2Cl)cn1)(Cn1c[n+](Cc2ccc(Cl)cc2Cl)cn1)c1ccc(F)cc1F.[Br-].[Br-] | 32 µg/mL | 64 µg/mL | 128 µg/mL | 64 µg/mL | 16 µg/mL | 64 µg/mL | 64 µg/mL | 4 µg/mL | – | – | –
17 | Fc1ccc(Cn2c[n+](CCOc3ccc4ccccc4c3)cn2)c(F)c1.[Br-] | 64 µg/mL | 8 µg/mL | 128 µg/mL | 16 µg/mL | 8 µg/mL | 32 µg/mL | 64 µg/mL | 16 µg/mL | – | – | –
18 | O=[N+]([O-])c1ccc(C[n+]2cnn(CC(O)(Cn3c[n+](Cc4ccc([N+](=O)[O-])cc4)cn3)c3ccc(F)cc3F)c2)cc1.[Br-].[Br-] | 128 µg/mL | 128 µg/mL | 128 µg/mL | 64 µg/mL | 64 µg/mL | 128 µg/mL | 256 µg/mL | 128 µg/mL | – | – | –
19 | CCCC[n+]1cnn(CC(O)(Cn2c[n+](CCCC)cn2)c2ccc(F)cc2F)c1.[Br-].[Br-] | > 256 µg/mL | 256 µg/mL | > 256 µg/mL | > 256 µg/mL | 128 µg/mL | 128 µg/mL | > 256 µg/mL | 256 µg/mL | – | – | –
20 | OC(Cn1c[n+](Cc2ccc(Cl)cc2Cl)cn1)(Cn1c[n+](Cc2ccc(Cl)cc2Cl)cn1)c1ccc(F)cc1F.[Cl-].[Cl-] | 16 µg/mL | 4 µg/mL | 128 µg/mL | 8 µg/mL | 4 µg/mL | 16 µg/mL | 4 µg/mL | 0.5 µg/mL | – | 32 | –
21 | Cc1cccc(C[n+]2cnn(CC(O)(Cn3c[n+](Cc4cccc(C)c4)cn3)c3ccc(F)cc3F)c2)c1.[Br-].[Br-] | 256 µg/mL | 256 µg/mL | 256 µg/mL | 16 µg/mL | 128 µg/mL | 64 µg/mL | 256 µg/mL | 256 µg/mL | – | – | –
22 | F[P-](F)(F)(F)(F)F.F[P-](F)(F)(F)(F)F.OC(Cn1c[n+](Cc2ccc(Cl)cc2Cl)cn1)(Cn1c[n+](Cc2ccc(Cl)cc2Cl)cn1)c1ccc(F)cc1F | 32 µg/mL | 64 µg/mL | 256 µg/mL | 32 µg/mL | ≤ 0.25 µg/mL | 128 µg/mL | 32 µg/mL | 1 µg/mL | – | – | 256
23 | Fc1ccc(Cn2c[n+](Cc3ccc(Cl)cc3Cl)cn2)c(F)c1.[Br-] | 128 µg/mL | 128 µg/mL | > 256 µg/mL | > 256 µg/mL | 128 µg/mL | > 256 µg/mL | > 256 µg/mL | 64 µg/mL | – | – | –
24 | O=C1c2cccc3c(Br)ccc(c23)C(=O)N1CCCCCCBr | > 256 µg/mL | > 256 µg/mL | 256 µg/mL (≈ 583 µM) | 256 µg/mL (≈ 583 µM) | > 256 µg/mL | > 256 µg/mL | > 256 µg/mL | > 256 µg/mL | – | – | –
25 | O=C1c2cccc3c(Br)ccc(c23)C(=O)N1CCCCCC[n+]1cnn(CC(O)(Cn2c[n+](CCCCCCN3C(=O)c4cccc5c(Br)ccc(c45)C3=O)cn2)c2ccc(F)cc2F)c1.[Br-].[Br-] | 64 µg/mL | 32 µg/mL | 32 µg/mL | 8 µg/mL | 8 µg/mL | 16 µg/mL | 16 µg/mL | 64 µg/mL | 8 | – | –
26 | OC(Cn1cncn1)(Cn1cncn1)c1ccc(F)cc1F [FLUCONAZOLE] | – | – | 256 µg/mL (≈ 836 µM) | – | – | 0.5 µg/mL (≈ 1.63 µM) | – | – | – | – | –
27 | OC(Cn1c[n+](Cc2ccccc2)cn1)(Cn1c[n+](Cc2ccccc2)cn1)c1ccc(F)cc1F.[Br-].[Br-] | 256 µg/mL | 128 µg/mL | 128 µg/mL | 256 µg/mL | 256 µg/mL | 256 µg/mL | 128 µg/mL | 128 µg/mL | – | – | –
28 | Fc1ccc(Cn2cncn2)c(F)c1 | > 256 µg/mL | > 256 µg/mL | > 256 µg/mL | > 256 µg/mL | > 256 µg/mL | > 256 µg/mL | > 256 µg/mL | > 256 µg/mL | – | – | –
